Measurements pooled from the literature.
Compare with care: the assays were run in different laboratories.
CTSB: Cathepsin B (CTSB, Homo sapiens, UniProt P07858)
Genome polyprotein protease: Genome polyprotein, protease (ZIKV, UniProt A0A024B7W1)

SMILES | target | assay | conditions | IC50 [µM]
C[C@H](N)Cn1ncc2ccc3c(c21)CCCO3 | 5-hydroxytryptamine receptor 6 (HTR6, Homo sapiens, UniProt P50406) | ligand displacement, radioligand | – | 19.6
N#Cc1cc(F)cc(NS(=O)(=O)c2ccc(S(=O)(=O)F)c3c2CCCC3)c1 | RALB (Homo sapiens, UniProt P11234, Y82F) | cell-free assay, inhibitor, fluorescence | – | 69
COCCn1c2nc(=O)n(-c3ccccc3)c(=O)c-2nc2ccccc21 | Genome polyprotein, methyltransferase (ZIKV, UniProt A0A024B7W1) | enzyme activity, inhibitor, TR-FRET | – | 6.8
CCCCCCCCCCCCCC(=O)O[C@@H]1[C@@H](C)[C@@]2(O)[C@@H](C=C(CO)C[C@]3(O)C(=O)C(C)=C[C@@H]23)[C@@H]2C(C)(C)[C@]12OC(C)=O | Proteinase-activated receptor 1 (F2R, Homo sapiens, UniProt P25116) | calcium signal, antagonist | – | 0.00747
CC(C)C[C@H](NC(=O)[C@H]1O[C@@H]1C(=O)O)C(=O)NCCCCN=C(N)N | CTSB | enzyme activity, inhibitor | – | 0.004
CC(C)C[C@H]1C(=O)N2CCC[C@H]2[C@]2(O)O[C@](NC(=O)[C@@H]3C=C4c5cccc6[nH]c(Br)c(c56)C[C@H]4N(C)C3)(C(C)C)C(=O)N12 | 5-hydroxytryptamine receptor 7 (HTR7, Homo sapiens, UniProt P34969) | cAMP, antagonist | – | 0.08
COc1c(-c2ccccc2)oc2c(ccc3occc32)c1=O | Cyclin-dependent kinase 2, with cyclin E1 (CDK2, Homo sapiens, UniProt P24941) | enzyme activity, inhibitor, ADP detection | – | > 10
CC(C)N(C)[C@@H]1CC[C@H](N2CC[C@H](NC(=O)c3cccc(C(F)(F)F)c3)C2=O)[C@H](CS(=O)(=O)C(C)C)C1 | C-C chemokine receptor type 2 (CCR2, Homo sapiens, UniProt P41597) | cell-free assay | – | 0.0003
N=C1CCCN1Cc1[nH]c(=O)[nH]c(=O)c1F | Thymidine phosphorylase (Homo sapiens, UniProt P19971) | enzyme activity, inhibitor | – | 0.009
C[C@H]1COCCN1c1nc(NCc2cccnc2C(F)(F)F)c2cccnc2n1 | Sodium channel protein type 5 subunit alpha (SCN5A, Homo sapiens, UniProt Q14524) | ion current, inhibitor | – | > 33
CCCCCCCCCCCCCCCCOC[C@H](COP(=O)([O-])OCC[N+](C)(C)C)OC(C)=O | Platelet-activating factor receptor (PTAFR, Homo sapiens, UniProt P25105) | ligand displacement, radioligand | – | 0.00027
C[C@@H]1O[C@@H](OC[C@H]2O[C@@H](Oc3c(-c4ccc(O)c(O)c4)oc4cc(O)cc(O)c4c3=O)[C@H](O)[C@@H](O)[C@@H]2O)[C@H](O)[C@H](O)[C@H]1O | Genome polyprotein protease | enzyme activity, inhibitor, FRET | pH 7 | 104
COc1cc2oc(-c3ccc(O)c(O)c3)cc(=O)c2c(O)c1O | Genome polyprotein protease | enzyme activity, inhibitor | pH 8.5 | 5
O=c1c2ccccc2[nH]c(=S)n1-c1ccccc1 | CTSB | enzyme activity, inhibitor | – | 76.7
